# Laboratory results as given in article PMC3781598 (Pharmaceutical research, 2013).
# Entries after “also recorded” stand apart in the source; their conditions may differ.
# Key:
# [1] = molecular target: T1, human CYP2A6 (Homo sapiens, UniProt P11509); assay: Spectral ligand binding assay; conditions: for Kd 2A6: spectral titration, ≥ = minimal Kd value
# T1 sequence (P11509 with tags, fused parts or gaps limits assumed): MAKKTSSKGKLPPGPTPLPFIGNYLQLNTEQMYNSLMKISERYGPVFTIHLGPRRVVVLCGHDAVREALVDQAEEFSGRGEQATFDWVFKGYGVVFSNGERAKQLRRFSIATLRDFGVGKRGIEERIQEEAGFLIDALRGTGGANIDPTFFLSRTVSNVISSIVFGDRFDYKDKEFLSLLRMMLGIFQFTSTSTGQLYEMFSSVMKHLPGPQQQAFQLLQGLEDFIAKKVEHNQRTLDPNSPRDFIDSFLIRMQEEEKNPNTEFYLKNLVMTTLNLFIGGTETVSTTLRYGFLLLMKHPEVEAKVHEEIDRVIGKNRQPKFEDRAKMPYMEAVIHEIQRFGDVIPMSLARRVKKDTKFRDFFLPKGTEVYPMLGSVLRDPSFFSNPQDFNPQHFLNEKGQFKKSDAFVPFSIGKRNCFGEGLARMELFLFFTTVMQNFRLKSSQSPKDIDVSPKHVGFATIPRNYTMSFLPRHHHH
# [2] = molecular target: hERG (Homo sapiens, UniProt Q12809); assay: hERG patch clamp assay; type: cell-based; conditions: for inhibition at 10 µM: human
# hERG, sequence (Q12809 whole entry): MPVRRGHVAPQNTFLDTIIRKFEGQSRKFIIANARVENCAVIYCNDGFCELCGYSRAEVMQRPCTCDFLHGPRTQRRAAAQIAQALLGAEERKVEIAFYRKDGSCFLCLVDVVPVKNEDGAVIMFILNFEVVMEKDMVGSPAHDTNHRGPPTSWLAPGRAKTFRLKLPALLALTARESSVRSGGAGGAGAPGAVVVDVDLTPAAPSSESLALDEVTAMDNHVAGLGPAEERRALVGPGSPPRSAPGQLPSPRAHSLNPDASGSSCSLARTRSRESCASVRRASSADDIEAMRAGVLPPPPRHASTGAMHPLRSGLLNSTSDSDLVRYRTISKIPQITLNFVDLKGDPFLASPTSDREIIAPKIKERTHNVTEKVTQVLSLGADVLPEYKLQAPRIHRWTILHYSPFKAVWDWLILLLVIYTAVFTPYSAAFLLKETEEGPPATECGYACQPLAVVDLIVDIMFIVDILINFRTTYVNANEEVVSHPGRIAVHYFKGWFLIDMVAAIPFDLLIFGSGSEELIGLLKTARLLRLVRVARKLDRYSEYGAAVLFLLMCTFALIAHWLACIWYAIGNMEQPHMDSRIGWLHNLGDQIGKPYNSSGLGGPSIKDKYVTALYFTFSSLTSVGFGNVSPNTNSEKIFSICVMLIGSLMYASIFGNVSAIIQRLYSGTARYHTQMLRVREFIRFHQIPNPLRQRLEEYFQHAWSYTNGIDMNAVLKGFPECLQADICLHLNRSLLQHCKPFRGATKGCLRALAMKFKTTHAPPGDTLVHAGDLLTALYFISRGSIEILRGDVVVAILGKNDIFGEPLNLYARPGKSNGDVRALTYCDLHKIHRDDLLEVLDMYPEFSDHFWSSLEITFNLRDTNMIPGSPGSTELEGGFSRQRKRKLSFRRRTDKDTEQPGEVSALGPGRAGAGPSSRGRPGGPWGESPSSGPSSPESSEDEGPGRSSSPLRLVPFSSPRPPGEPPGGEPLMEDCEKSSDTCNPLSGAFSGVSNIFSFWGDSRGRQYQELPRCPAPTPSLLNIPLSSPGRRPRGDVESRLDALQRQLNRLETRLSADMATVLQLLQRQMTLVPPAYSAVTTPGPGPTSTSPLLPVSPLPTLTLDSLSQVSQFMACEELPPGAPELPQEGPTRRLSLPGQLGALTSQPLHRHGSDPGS
# Summary of the method: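 hERG inhibition by patch clamp, measured as block of the tail current. Highest test concentration was 10 μM.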
# [3] = Metabolic stability in liver microsomes; type: in vitro ADME, human; conditions: for Percent Loss of Substrate / substrate remaining: human liver microsomes; for Percent Loss of Substrate: 1 μM, 20-minute incubation; for substrate remaining: at the end of 20 min; for half-life at 1 μM / microsomal CLint at 1 μM: human, liver microsomes, pH 7.4
# Summary of the method: (§1)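 Pooled liver or lung microsomes (male B6C2F1 mouse, male Sprague-Dawley rat, human) at 1.0 mg protein/ml in 50 mM potassium phosphate pH 7.4, 3 mM MgCl2, 1 mM EDTA. […] Stopped at 0, 5, 10, 20 min with acetonitrile containing antipyrene, then LC/MS/MS. Single-exponential kel gave T1/2. CLint = kel × incubation volume/mg protein.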
# [4] = Metabolic stability in liver microsomes; type: in vitro ADME, male B6C2F1 mouse; conditions: for half-life at 1 μM / microsomal CLint at 1 μM: male, B6C2F1, mouse, liver microsomes, pH 7.4; for Percent Loss of Substrate: mouse liver microsomes, 1 μM, 20-minute incubation
# Summary of the method: as §1
# [5] = Metabolic stability in liver microsomes; type: in vitro ADME, male Sprague-Dawley rat; conditions: for half-life at 1 μM / microsomal CLint at 1 μM: male, Sprague-Dawley, rat, liver microsomes, pH 7.4; for Percent Loss of Substrate: rat liver microsomes, 1 μM, 20-minute incubation
# Summary of the method: as §1
# [6] = Metabolic stability in lung microsomes; type: in vitro ADME, male Sprague-Dawley rat; conditions: for half-life at 1 μM / microsomal CLint at 1 μM: male, Sprague-Dawley, rat, lung microsomes, pH 7.4; for Percent Loss of Substrate: rat lung microsomes, 1 μM, 20-minute incubation
# Summary of the method: as §1
# [7] = molecular target: T2, CYP1A2 (Homo sapiens, UniProt P05177); assay: Metabolic stability phenotyping with recombinantly expressed CYPs; type: in vitro ADME; conditions: for half-life at 1 μM: human, recombinant CYP1A2, pH 7.4
# T2 sequence (P05177 2-516 limits assumed): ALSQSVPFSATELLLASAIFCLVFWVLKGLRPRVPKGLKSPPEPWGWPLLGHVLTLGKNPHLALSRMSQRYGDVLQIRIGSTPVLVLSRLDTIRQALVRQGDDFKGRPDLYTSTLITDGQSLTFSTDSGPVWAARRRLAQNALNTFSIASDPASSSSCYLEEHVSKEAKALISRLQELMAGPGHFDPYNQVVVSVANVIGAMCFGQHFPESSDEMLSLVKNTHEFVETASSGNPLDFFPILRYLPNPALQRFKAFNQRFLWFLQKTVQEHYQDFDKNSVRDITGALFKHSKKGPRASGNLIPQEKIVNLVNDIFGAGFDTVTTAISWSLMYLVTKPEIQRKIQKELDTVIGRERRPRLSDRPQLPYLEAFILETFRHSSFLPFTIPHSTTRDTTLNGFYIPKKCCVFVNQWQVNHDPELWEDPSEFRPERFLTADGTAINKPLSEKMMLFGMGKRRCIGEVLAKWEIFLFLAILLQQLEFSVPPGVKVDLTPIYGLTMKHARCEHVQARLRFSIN
# Summary of the method: (§2)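 Each recombinant human CYP at 100 pmol/ml with 1 μM test compound in potassium phosphate pH 7.4, 3.33 mM MgCl2. Prewarmed 10 min at 37 °C, then started with NADPH regenerating system; no-NADPH buffer controls. Aliquots at 0–45 min quenched in methanol with buspirone internal standard. MS peak-area ratios gave ln(ratio)-vs-time slope, converted to T1/2. Duplicates.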
# [8] = molecular target: CYP2C19 (Homo sapiens, UniProt P33261); assay: as above; type: in vitro ADME; conditions: recombinant CYP2C19, pH 7.4
# CYP2C19, sequence (P33261 whole entry): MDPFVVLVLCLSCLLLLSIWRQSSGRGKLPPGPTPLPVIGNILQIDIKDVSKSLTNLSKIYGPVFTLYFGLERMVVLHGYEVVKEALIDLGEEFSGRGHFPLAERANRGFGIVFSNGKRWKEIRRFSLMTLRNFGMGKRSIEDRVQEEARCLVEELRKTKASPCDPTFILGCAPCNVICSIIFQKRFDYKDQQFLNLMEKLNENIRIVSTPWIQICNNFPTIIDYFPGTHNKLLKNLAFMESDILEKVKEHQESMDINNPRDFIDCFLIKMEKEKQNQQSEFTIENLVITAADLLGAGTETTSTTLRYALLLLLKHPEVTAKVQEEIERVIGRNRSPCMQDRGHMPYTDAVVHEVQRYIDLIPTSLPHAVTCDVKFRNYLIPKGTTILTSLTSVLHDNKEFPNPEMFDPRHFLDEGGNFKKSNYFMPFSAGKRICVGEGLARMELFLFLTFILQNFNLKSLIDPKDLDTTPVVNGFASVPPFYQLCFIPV
# Summary of the method: as §2
# [9] = molecular target: T3, CYP2B6 (Homo sapiens, UniProt P20813); assay: as above; type: in vitro ADME; conditions: recombinant CYP2B6, pH 7.4
# T3 sequence (P20813 1-491): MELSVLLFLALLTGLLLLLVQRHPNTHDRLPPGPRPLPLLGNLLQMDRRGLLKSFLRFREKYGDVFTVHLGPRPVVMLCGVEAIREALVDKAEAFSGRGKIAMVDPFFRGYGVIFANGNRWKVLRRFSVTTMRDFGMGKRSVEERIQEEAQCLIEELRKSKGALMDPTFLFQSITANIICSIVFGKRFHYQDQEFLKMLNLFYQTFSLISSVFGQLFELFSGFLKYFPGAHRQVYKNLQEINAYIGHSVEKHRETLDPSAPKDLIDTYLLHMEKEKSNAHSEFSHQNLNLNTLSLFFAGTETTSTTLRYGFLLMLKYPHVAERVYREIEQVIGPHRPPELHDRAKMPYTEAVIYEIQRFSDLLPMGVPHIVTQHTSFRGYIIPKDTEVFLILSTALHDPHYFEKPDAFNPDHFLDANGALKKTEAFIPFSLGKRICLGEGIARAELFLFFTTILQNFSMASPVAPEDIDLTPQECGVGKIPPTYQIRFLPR
# Summary of the method: as §2
# [10] = molecular target: T1, human CYP2A6; assay: Coumarin metabolism assay
compound,measurement,setting,value
"Clc1ccccc1CN1CCOCC1 [Compound 3, 4-(2-chlorobenzyl)morpholine]",Kd 2A6,[1],No ^** Spectral Shift
same,IC50,[2],> 10 µM
same,inhibition at 10 µM,[2],13.9%
same,Percent Loss of Substrate,[3],47.0%
same,substrate remaining,[3],53%
same,half-life at 1 μM,[3],22.9 min
same,microsomal CLint at 1 μM,[3],30.3 µL/min/mg
same,half-life at 1 μM,[4],1 min
same,microsomal CLint at 1 μM,[4],687 µL/min/mg
same,Percent Loss of Substrate,[4],100/100%
same,half-life at 1 μM,[5],4.7 min
same,microsomal CLint at 1 μM,[5],149 µL/min/mg
same,Percent Loss of Substrate,[5],96.7%
same,half-life at 1 μM,[6],2.4 min
same,microsomal CLint at 1 μM,[6],283 µL/min/mg
same,Percent Loss of Substrate,[6],99.8%
same,half-life at 1 μM,[7],38.6 h
same,Average T1/2 CYP1A2,"[7]; recombinant enzyme 100 pmol/ml, 1 μM compound",essentially no loss
same,half-life at 1 μM,[8],13 min
same,half-life at 1 μM,[9],< 5 min
same,Ki,[10],≥ 1000 µM
"Fc1cccc(Cl)c1CN1CCOCC1 [Compound 7, 4-(2-chloro-6-fluorobenzyl)morpholine]",spectral shift with 2A6,"[1]; follow-up titration of HTS hit, Figure 1D",no spectral shift
same,Kd 2A6,[1],did not cause a spectral shift; also recorded: No ^** Spectral Shift
same,IC50,[2],> 10 µM
same,inhibition at 10 µM,[2],24.8%
same,Percent Loss of Substrate,[3],85.5%
same,substrate remaining,[3],14%
same,half-life at 1 μM,[3],7.6 min
same,microsomal CLint at 1 μM,[3],91.4 µL/min/mg
same,half-life at 1 μM,[4],0.8 min
same,microsomal CLint at 1 μM,[4],916 µL/min/mg
same,Percent Loss of Substrate,[4],100/100%
same,half-life at 1 μM,[5],4 min
same,microsomal CLint at 1 μM,[5],173 µL/min/mg
same,Percent Loss of Substrate,[5],97.3%
same,half-life at 1 μM,[6],1.5 min
same,microsomal CLint at 1 μM,[6],478 µL/min/mg
same,Percent Loss of Substrate,[6],100%
same,half-life at 1 μM,[7],20.2 h
same,half-life at 1 μM,[8],18 min
same,half-life at 1 μM,[9],< 5 min
same,Ki,[10],287 µM
